# Assay results as given in ChEMBL document CHEMBL1122898, “Antiulcer agents. 1. Gastric antisecretory and cytoprotective properties of substituted imidazo[1,2-a]pyridines” (1985).
# Activity calls are given as the source filed them. The calls are words filed in the database; no cut-off is given here.
# Test system: Canis familiaris
# Assay: Inhibition of histamine stimulated gastric acid secretion in adult mongrel dogs at dose 0.1 mg/kg given intravenously
# Format: functional
# Settings: Canis lupus familiaris, Stomach, route intravenous
# Summary of the method: (§1)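 Dogs with Heidenhain pouches, 12–18 kg, fasted 18 h. Compound given iv in 3 mL or by gavage in 5 mL of 0.4% methylcellulose/saline, 1 h after infusion start. 30-min collections titrated. Summed 3-h AO against the same dog's control AO gives % inhibition. Usually one dog per compound.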
row,Compound,inhibition in vivo at 0.1 mg/kg [%]
1,Cc1nc2c(CCc3ccccc3)cccn2c1CC#N,74
2,CCc1nc2c(OCc3ccccc3)cccn2c1CC#N,16
3,Cc1nc2c(OCc3cccs3)cccn2c1CC#N,26
4,Cc1nc2c(OCc3ccc(Cl)cc3)cccn2c1CC#N,29
5,Cc1nc2c(OCc3ccccc3)cccn2c1CC#N,49
6,Cc1nc2c(OCc3ccsc3)cccn2c1CC#N,70
7,Cc1nc2c(NCc3ccccc3)cccn2c1CC#N,85
8,[C-]#[N+]Cc1c(C)nc2c(OCc3ccccc3)cccn12,37

# Test system: Canis familiaris
# Assay: Inhibition of histamine stimulated gastric acid secretion in adult mongrel dogs at dose 1 mg/kg given intravenously
# Format: functional
# Settings: Canis lupus familiaris, Stomach, route intravenous
# Summary of the method: as §1
row,Compound,inhibition in vivo at 1 mg/kg [%]
1,Cc1nc2cccc(CCc3ccccc3)n2c1CC#N,71
2,Cc1nc2c(OCc3ccccc3)cccn2c1C,90
3,Cc1nc2c(OCc3ccccc3)cccn2c1CC(=O)N(C)C,16
4,Cc1nc2c(OCc3cccs3)cccn2c1CC#N,90
5,Cc1nc2c(OCc3ccccc3)cccn2c1CO,57
6,Cc1nc2c(OCc3ccccc3)cccn2c1CC#N,88
7,N#CCc1cnc2c(OCc3ccccc3)cccn12,52
8,Cc1nc2c(CSc3ccccc3)cccn2c1C,31

# Test system: Canis familiaris
# Assay: Inhibition of histamine stimulated gastric acid secretion in adult mongrel dogs at dose 2 mg/kg given intravenously
# Format: functional
# Settings: Canis lupus familiaris, Stomach, route intravenous
# Summary of the method: as §1
row,Compound,inhibition in vivo at 2 mg/kg [%]
1,Cc1nc2c(CCc3ccccc3)cccn2c1CC#N,92
2,CCc1nc2c(OCc3ccccc3)cccn2c1CC#N,95
3,Cc1nc2c(OCc3ccccc3)cccn2c1CO,80
4,Cc1nc2c(OCc3ccc(C(F)(F)F)cc3)cccn2c1CC#N,44
5,Cc1nc2c(OCc3ccccc3)cccn2c1CC(=N)S,21
6,Cc1nc2c(OCc3ccc(Cl)cc3)cccn2c1CC#N,58
7,Cc1nc2c(OCc3ccccc3)cccn2c1CC#N,95
8,N#CCc1cnc2c(OCc3ccccc3)cccn12,96
9,Cc1nc2c(NCc3ccccc3)cccn2c1CC#N,96
10,[C-]#[N+]Cc1c(C)nc2c(OCc3ccccc3)cccn12,94

# Test system: Canis familiaris
# Assay: Inhibition of histamine stimulated gastric acid secretion in adult mongrel dogs at dose 2 mg/kg given orally
# Format: functional
# Settings: Canis lupus familiaris, Stomach, route oral
# Summary of the method: as §1
row,Compound,inhibition in vivo at 2 mg/kg [%]
1,Cc1nc2c(OCCc3ccccc3)cccn2c1CC#N,0
2,Cc1nc2c(OCc3ccc(Cl)cc3)cccn2c1CC#N,30
3,Cc1nc2c(OCc3ccccc3)cccn2c1CC#N,20
4,N#CCc1cnc2c(OCc3ccccc3)cccn12,6
5,Cc1nc2c(OCc3ccsc3)cccn2c1CC#N,40

# Test system: Canis familiaris
# Assay: Inhibition of histamine stimulated gastric acid secretion in mongrel dogs following 4 mg/kg p.o. administration.
# Format: functional
# Settings: Canis lupus familiaris, Stomach, route oral
# Summary of the method: as §1
row,Compound,inhibition in vivo at 4 mg/kg [%]
1,Cc1nc2c(OCc3ccccc3)cccn2c1C,0
2,CCc1nc2c(OCc3ccccc3)cccn2c1CC#N,54
3,Cc1nc2c(OCc3ccccc3)cccn2c1CO,20
4,Cc1nc2c(OCc3ccc(C(F)(F)F)cc3)cccn2c1CC#N,27
5,Cc1nc2c(OCc3ccccc3)cccn2c1CC(=N)S,34
6,Cc1nc2c(OCCc3ccccc3)cccn2c1CC#N,47
7,Cc1nc2c(OCc3ccc(Cl)cc3)cccn2c1CC#N,56
8,Cc1nc2c(OCc3ccccc3)cccn2c1CC#N,42
9,Cc1nc2c(OCc3ccsc3)cccn2c1CC#N,77
10,Cc1nc2c(NCc3ccccc3)cccn2c1CC#N,35
11,[C-]#[N+]Cc1c(C)nc2c(OCc3ccccc3)cccn12,8

# Test system: Canis familiaris
# Assay: Inhibition of histamine stimulated gastric acid secretion in adult mongrel dogs at dose 5 mg/kg given intravenously
# Format: functional
# Settings: Canis lupus familiaris, Stomach, route intravenous
# Summary of the method: as §1
row,Compound,inhibition in vivo at 5 mg/kg [%]
1,Cc1nc2c(CCc3ccccc3)cccn2c1CC#N,96
2,Cc1nc2c(OCc3ccccc3)cccn2c1C#N,4
3,Cc1nc2c(OCc3cccs3)cccn2c1CC#N,99
4,Cc1nc2c(OCc3ccccc3)cccn2c1CO,80
5,Cc1nc2c(OCc3ccccc3)cccn2c1C(=O)O,4
6,Cc1nc2c(OCc3ccc(C(F)(F)F)cc3)cccn2c1CC#N,59
7,Cc1nc2c(OCc3ccccc3)cccn2c1CC(=N)S,62
8,Cc1nc2c(OCCc3ccccc3)cccn2c1CC#N,95
9,Cc1nc2c(OCc3ccc(Cl)cc3)cccn2c1CC#N,95
10,Cc1nc2c(OCc3ccccc3)cccn2c1CC#N,99
11,Cc1nc2c(OCc3ccsc3)cccn2c1CC#N,97
12,Cc1nc2c(NCc3ccccc3)cccn2c1CC#N,98

# Test system: Canis familiaris
# Assay: Inhibition of histamine stimulated gastric acid secretion in adult mongrel dogs at dose 8 mg/kg given orally
# Format: functional
# Settings: Canis lupus familiaris, Stomach, route oral
# Summary of the method: as §1
row,Compound,inhibition in vivo at 8 mg/kg [%]
1,Cc1nc2cccc(CCc3ccccc3)n2c1CC#N,9
2,Cc1nc2c(OCc3ccccc3)cccn2c1C,26
3,Cc1nc2c(CCc3ccccc3)cccn2c1CC#N,83
4,CCc1nc2c(OCc3ccccc3)cccn2c1CC#N,93
5,Cc1nc2c(OCc3cccs3)cccn2c1CC#N,75
6,Cc1nc2c(OCc3ccccc3)cccn2c1CO,20
7,Cc1nc2c(OCc3ccc(C(F)(F)F)cc3)cccn2c1CC#N,25
8,Cc1nc2c(OCc3ccccc3)cccn2c1CC(=N)S,60
9,Cc1nc2c(OCCc3ccccc3)cccn2c1CC#N,89
10,Cc1nc2c(OCc3ccc(Cl)cc3)cccn2c1CC#N,70
11,Cc1nc2c(OCc3ccccc3)cccn2c1CC#N,77
12,N#CCc1cnc2c(OCc3ccccc3)cccn12,46
13,Cc1nc2c(OCc3ccsc3)cccn2c1CC#N,88
14,Cc1nc2c(NCc3ccccc3)cccn2c1CC#N,75
15,[C-]#[N+]Cc1c(C)nc2c(OCc3ccccc3)cccn12,94

# Organism: Canis familiaris
# Assay: Relative potency was calculated; value ranges from 0.1-2.1
# Format: functional, Canis lupus familiaris
# Settings: not given
row,Compound,Relative potency
1,Cc1nc2c(NCc3ccccc3)cccn2c1CC#N,1.5

# Test system: Canis familiaris
# Assay: Effective dose against histamine stimulated gastric acid secretion in adult mongrel dogs given intravenously; value ranges from 0.01-1.19
# Format: functional
# Settings: Canis lupus familiaris, Stomach, iv
row,Compound,ED50 [mg/kg]
1,Cc1nc2c(OCc3ccccc3)cccn2c1CC#N,0.09

# Test system: Canis familiaris
# Assay: Effective dose against histamine stimulated gastric acid secretion in adult mongrel dogs given orally
# Format: functional
# Settings: Canis lupus familiaris, Stomach, po
row,Compound,ED50 [mg/kg]
1,Cc1nc2c(OCc3ccsc3)cccn2c1CC#N,2.7

# Test system: Canis familiaris
# Assay: Effective dose against histamine stimulated gastric acid secretion in adult mongrel dogs given orally; value ranges from 2.1-14.0
# Format: functional
# Settings: Canis lupus familiaris, Stomach, po
row,Compound,ED50 [mg/kg]
1,Cc1nc2c(OCc3ccccc3)cccn2c1CC#N,4.4
2,Cc1nc2c(NCc3ccccc3)cccn2c1CC#N,6.7

# Test system: Canis familiaris
# Assay: Inhibition of histamine stimulated gastric acid secretion in adult mongrel dogs at dose 4 mg/kg given orally
# Format: functional
# Settings: Canis lupus familiaris, Stomach, route oral
# Summary of the method: as §1
row,Compound,inhibition in vivo at 4 mg/kg [%]
1,Cc1nc2c(CCc3ccccc3)cccn2c1CC#N,3
2,Cc1nc2c(OCc3cccs3)cccn2c1CC#N,17

# Organism: Rattus norvegicus
# Assay: Oral gastric cytoprotective activity in the rat against ethanol-induced lesions
# Format: functional
# Settings: Stomach
# Summary of the method: (§2)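 Rats fasted and water-deprived for 20 h. Compound given orally, 1–30 mg/kg in 0.4% methylcellulose/saline, 30 min before 1 mL absolute ethanol po. Killed 1 h after ethanol. Linear hemorrhagic lesion lengths totalled per stomach, expressed as group mean. ED50 by linear regression.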
row,Compound,ED50 [mg/kg]
1,Cc1nc2cccc(CCc3ccccc3)n2c1CC#N,7.2
2,Cc1nc2c(OCc3ccccc3)cccn2c1C,10
3,Cc1nc2c(CCc3ccccc3)cccn2c1CC#N,7
4,CCc1nc2c(OCc3ccccc3)cccn2c1CC#N,4
5,Cc1nc2c(OCc3cccs3)cccn2c1CC#N,7
6,Cc1nc2c(OCc3ccccc3)cccn2c1CO,16
7,Cc1nc2c(OCc3ccc(C(F)(F)F)cc3)cccn2c1CC#N,3
8,Cc1nc2c(OCc3ccccc3)cccn2c1CC(=N)S,7
9,Cc1nc2c(OCCc3ccccc3)cccn2c1CC#N,6
10,Cc1nc2c(OCc3ccc(Cl)cc3)cccn2c1CC#N,6.6
11,Cc1nc2c(OCc3ccccc3)cccn2c1CC#N,3
12,N#CCc1cnc2c(OCc3ccccc3)cccn12,1
13,Cc1nc2c(OCc3ccsc3)cccn2c1CC#N,2
14,Cc1nc2c(NCc3ccccc3)cccn2c1CC#N,2

# Organism: Rattus norvegicus
# Assay: Oral gastric cytoprotective activity in the rat against ethanol-induced lesions was evaluated; NA=Inactive.
# Format: functional, organism-based
# Settings: Stomach
# Summary of the method: as §2
row,Compound,ED50
1,Cc1nc2c(OCc3ccccc3)cccn2c1C#N,inactive
2,Cc1nc2c(OCc3ccccc3)cccn2c1C(=O)O,inactive

# Test system: Rattus norvegicus
# Assay: Gastric antisecretory activity in the pylorus-ligated rat and the reduction in acid output was measured after 4 hr by intraperitoneal (ip) administration of 40 mg/kg dose.
# Format: functional
# Settings: not given
# Summary of the method: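 Male Charles River CD rats, 150–200 g, fasted 24 h. Pylorus ligated under Brevital anesthesia. 40 mg/kg given ip in 2.5% Tween 80 at ligation. Stomach contents collected at 4 h and titrated with 0.1 N NaOH to pH 7.0. % inhibition from mean AO, 6 treated vs 8 control rats. Student's t test.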
row,Compound,inhibition in vivo at 40 mg/kg [%]
1,Cc1nc2cccc(CCc3ccccc3)n2c1CC#N,20
2,Cc1nc2c(OCc3ccccc3)cccn2c1C,99
3,Cc1nc2c(OCc3ccccc3)cccn2c1CC(=O)N(C)C,37
4,Cc1nc2c(CCc3ccccc3)cccn2c1CC#N,99
5,Cc1nc2c(OCc3ccccc3)cccn2c1C#N,25
6,CCc1nc2c(OCc3ccccc3)cccn2c1CC#N,91
7,Cc1nc2c(OCc3cccs3)cccn2c1CC#N,96
8,Cc1nc2c(OCc3ccccc3)cccn2c1CO,99
9,Cc1nc2c(OCc3ccccc3)cccn2c1C(=O)O,0
10,Cc1nc2c(OCc3ccc(C(F)(F)F)cc3)cccn2c1CC#N,26
11,Cc1nc2c(OCc3ccccc3)cccn2c1CC(=N)S,67
12,Cc1nc2c(OCCc3ccccc3)cccn2c1CC#N,70
13,Cc1nc2c(OCc3ccc(Cl)cc3)cccn2c1CC#N,90
14,Cc1nc2c(OCc3ccccc3)cccn2c1CC#N,98
15,N#CCc1cnc2c(OCc3ccccc3)cccn12,99
16,Cc1nc2c(OCc3ccsc3)cccn2c1CC#N,91
17,Cc1nc2c(NCc3ccccc3)cccn2c1CC#N,98
18,Cc1nc2c(CSc3ccccc3)cccn2c1C,29
19,[C-]#[N+]Cc1c(C)nc2c(OCc3ccccc3)cccn12,96

# Organism: Rattus norvegicus
# Assay: Oral gastric cytoprotective activity in the rat against ethanol-induced lesions was evaluated
# Settings: Stomach
row,Compound,ED50 [mg/kg]
1,Cc1nc2c(CSc3ccccc3)cccn2c1C,6.4
2,[C-]#[N+]Cc1c(C)nc2c(OCc3ccccc3)cccn12,2.2
